From PubChem
The list is not random: actives were taken first. Their share in the collection is about 1.3%.
PfGluPho inh: PfG6PD (Plasmodium falciparum) enzyme inhibition. actives 0.78% (n = 350,000). PfGluPho enzyme, NADPH resazurin-diaphorase fluorescence. inhibition, % at 20 µM;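 active = inhibition reaching at least a set limit at 20 µM in the primary screen, cut at about 59% in these data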;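 also: 0% = DMSO wells with substrate and 100% = DMSO wells lacking glucose-6-phosphate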
Diaph inh CS: counter-screen for diaphorase-based assays: diaphorase inhibitors and chemical oxidizers | inhibition, % at 20 µM | AID 1217 | actives 0.69% (n = 190,000) | diaphorase resazurin-to-resorufin fluorescence, NADH, 16 min; bacterial (C. kluyveri) enzyme, not human;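 active = primary screen inhibition at 20 µM above a set limit, cut at about 50% in these data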;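 also: plate controls were DMSO with full reaction for no effect and wells lacking NADH for full effect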
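Detection: fluorescence of resorufin formed from resazurin, Ex 544/Em 590 nm; test system: Clostridium kluyveri diaphorase enzyme; amount: 0.14 U/mL diaphorase, enzyme working solution; times: 16-min room-temperature incubation before reading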
G6PDH counter: inhibits Leuconostoc G6PDH, flagging false hits in G6PDH-based assays; AID 1020; inhibition, % at 5 µM; actives 0.12% (n = 200,000); Purified L. mesenteroides G6PDH, diaphorase/resazurin coupled fluorescence, 45 min; in the data active = inhibition above about 50%
Tb hexokinase: T. brucei hexokinase 1 inhibition; actives 0.11% (n = 220,000); AID 1430; inhibition, % at 10 µM; recombinant TbHK1, G6PDH-coupled NADH A340;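 active = inhibition of 50% or more in the single-dose primary screen; inactive = inhibition below 50%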
HKDC1 inh: inhibitors of human hexokinase HKDC1; actives 0.16% (n = 340,000); recombinant HKDC1, G6PDH/diaphorase resazurin coupled fluorescence; AID 493160; inhibition, % at 20 µM; Q2TB90;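 active = inhibition above about 35% when tested at 20 µM, limit read from the data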;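 also: plate controls were DMSO wells with enzyme for no effect and DMSO wells lacking enzyme for full effect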
Target sequence (Q2TB90 whole entry, looked up): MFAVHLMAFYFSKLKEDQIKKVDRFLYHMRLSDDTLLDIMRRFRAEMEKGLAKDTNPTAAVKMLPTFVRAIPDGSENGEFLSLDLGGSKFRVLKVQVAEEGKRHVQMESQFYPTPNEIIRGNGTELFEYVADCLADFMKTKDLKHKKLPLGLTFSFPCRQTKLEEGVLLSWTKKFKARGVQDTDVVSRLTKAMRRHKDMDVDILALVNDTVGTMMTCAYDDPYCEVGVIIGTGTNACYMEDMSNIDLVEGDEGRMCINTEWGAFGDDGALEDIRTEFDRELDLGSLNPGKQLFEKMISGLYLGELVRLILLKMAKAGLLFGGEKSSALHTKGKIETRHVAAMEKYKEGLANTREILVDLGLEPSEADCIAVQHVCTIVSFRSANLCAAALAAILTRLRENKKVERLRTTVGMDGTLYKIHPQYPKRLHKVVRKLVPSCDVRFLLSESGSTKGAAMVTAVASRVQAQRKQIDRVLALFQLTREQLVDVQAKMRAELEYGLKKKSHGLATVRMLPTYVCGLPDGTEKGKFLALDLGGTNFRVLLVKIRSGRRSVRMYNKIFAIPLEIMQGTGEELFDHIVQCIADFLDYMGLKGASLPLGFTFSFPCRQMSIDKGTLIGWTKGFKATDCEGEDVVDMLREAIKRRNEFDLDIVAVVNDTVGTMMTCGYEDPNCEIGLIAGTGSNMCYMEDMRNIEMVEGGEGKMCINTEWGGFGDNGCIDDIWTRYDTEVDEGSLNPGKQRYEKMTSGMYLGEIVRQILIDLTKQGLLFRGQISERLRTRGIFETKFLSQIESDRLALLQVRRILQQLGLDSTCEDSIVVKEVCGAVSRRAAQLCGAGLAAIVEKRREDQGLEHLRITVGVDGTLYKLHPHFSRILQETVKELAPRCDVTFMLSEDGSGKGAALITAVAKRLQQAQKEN
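Test system: HK5 enzyme. Quantity: 5 µg/mL HK5 final. Reagent: glucose and ATP substrates. Schedule: 90 min reaction incubation at room temperature, dark. Technique: resazurin-to-resorufin fluorescence via G6PDH and diaphorase coupling, 525/613 nm. Control set: DMSO wells with and without enzyme mix.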
* hit, by the source's call; x = not tested or not shown.

SMILES | PfGluPho inh | Diaph inh CS | G6PDH counter | Tb hexokinase | HKDC1 inh
CC(C)CNC1=CC(=O)CC(c2ccco2)C1 (centres undefined) | 1 | 61* | 16 | 6 | 3
Cc1cc2nc3c(=O)n(C4CCCCC4)c(=O)[nH]c3nc2cc1N | 47 | 60* | 30 | 5 | 11
COc1cc(C(=O)ON=C2C(C)=CC(=O)C=C2C)cc(OC)c1OC | 50 | 76* | 2 | -4 | -1
Cc1ccc(-n2c(=S)[nH]c3c(oc4ccccc43)c2=O)cc1C | 12 | 62* | 8 | 5 | -6
COc1ccc(NC(=O)C2CCC(C(C)(C)C)CC2)cc1S(=O)(=O)N1CCCCC1 (centres undefined) | -17 | 23 | -15 | 17 | 2
CCn1c(SC(C)C(=O)Nc2nnc(C)s2)nnc1-c1ccco1 (centres undefined) | -16 | x | x | x | -6
CCCC(=O)N1CCN(c2ccc(NC(=O)c3cc4ccccc4o3)cc2Cl)CC1 | 98* | -2 | -32 | -16 | 14
Cc1ccc(C)n1-c1ccc(N2CCOCC2)c(Br)c1 | 9 | 56* | 0 | -3 | -2
O=C1c2ccccc2C(=O)N1/N=C/c1ccc(O)c(O)c1 | -23 | 52* | 12 | -9 | -2
Oc1c(CN2CCOCC2)cc(COCc2ccccc2)c2cccnc12 | -27 | 53* | -4 | -12 | 5
CCCC(=O)Nc1nc2ccc(OC)cc2s1 | 6 | 3 | 5 | -3 | -2
c1ccc(Cc2nnc(N3CCOCC3)c3ccccc23)cc1 | -11 | 2 | 56* | -4 | 2
COc1ccc(CCN2CC(C(=O)OC(C)C(=O)Nc3ccc(NC(C)=O)cc3)CC2=O)cc1OC (centres undefined) | -8 | x | x | x | -6
CCn1c2ccccc2c2nnc(SCc3cc(=O)n4ccsc4n3)nc21 | x | 77* | 2 | x | x
CCOc1cc(N2CCOCC2)c(OCC)cc1NC(C)C(=O)N1CCN(CC)CC1 (centres undefined) | 54 | 48 | 31 | -1 | 11
CCOP(=O)(OCC)c1nc(-c2ccc(C)cc2)oc1NCc1ccccc1 | 15 | 27 | -1 | 22 | 17
Cc1nc(SCC(=O)N2CC(C)OC(C)C2)nc(C)c1C (centres undefined) | 8 | 9 | 6 | 5 | -3
Nc1c(N2CCCC2)cc(Cl)c2nonc12 | -72 | 62* | 57* | 0 | -5
CC1(/[N+]([O-])=C/c2cccc(Cl)c2)CCCCC1=O (centres undefined) | -3 | x | x | -5 | -4
CCOC(=O)c1ccc(N2CSC3=C(C#N)C(c4cccs4)CC(=O)N3C2)cc1 (centres undefined) | 48 | 47 | 3 | -23 | 4
CCOC(=O)/C=C1\CN(Cc2cc(OC)c(OC)c(OC)c2)S(=O)(=O)c2ccc(C(F)(F)F)cc21 | 51 | x | x | x | 6
O=C(CNC(=O)c1ccco1)OCC(=O)c1ccc(Cl)cc1 | -11 | -12 | 17 | 9 | -9
C#CCOCCOCCOCCNc1nc(N2CCN(C(=O)[C@H](CCC(=O)O)n3cc(C(N)Cc4ccc(O)cc4)nn3)CC2)nc(N2CCN(C(=O)[C@H](CCC(=O)O)n3cc(C(N)CC(C)C)nn3)CC2)n1 (some centres undefined) | -1 | 57* | 12 | -1 | -1
CC(C)S(=O)(=O)C1=NSC2=NC(=O)/C(=C\c3ccc(-c4cccc(C(=O)O)c4)o3)C(=N)N21 | -22 | 74* | 13 | -8 | 18
[O-]/[N+](=C\c1ccncc1)c1ccc(Br)cc1 | 91* | 9 | 5 | 37 | 0
SMILES | PfGluPho inh | Diaph inh CS | G6PDH counter | Tb hexokinase | HKDC1 inh
Nc1cc2nsnc2cc1Br | 99* | 41 | 58* | 20 | -4
N=C1/C(=C/c2ccc(-c3cccc(C(=O)O)c3)o2)C(=O)N=C2SC=C(c3ccccc3)N12 | -15 | 54* | 2 | 20 | 20
COc1ccc(CN2CCNC(=O)C2CC(=O)NC2CCCCCCC2)cc1C (centres undefined) | 0 | x | x | x | 1
CC(=O)NC(c1cccs1)c1cc([N+](=O)[O-])c2cccnc2c1O (centres undefined) | 22 | 44 | 61* | 2 | 10
CC(=O)n1cc([C@H]2C=C(C(=O)N3CCN(Cc4ccccc4)CC3)O[C@@H](OCc3ccc(CO)cc3)C2)c2ccccc21 | 18 | 52* | 20 | -11 | 2
Cc1cc(C)c2c(=O)n3c(nc2c1)C(Cc1ccc(O)cc1)NC(=O)c1cccnc1-3 (centres undefined) | 1 | x | x | x | x
c1ccc(Nc2cccc(Nc3ccccc3)n2)cc1 | 57 | 55* | 20 | -13 | 14
COc1ccc(NC(=O)c2ccc3c(c2)N(C)CCS3)cc1 | 23 | x | x | x | 7
N#Cc1c2ccc(OCC(N)=O)cc2n2ccccc12 | 43 | 70* | 44 | -7 | 11
Nc1cccc2nsnc12 | 44 | x | x | -4 | 21
COc1ccc(-c2nc(C#N)c(NCc3ccccc3Cl)o2)cc1OC | -10 | 4 | -3 | -5 | 3
O=C(Nc1cccn(Cc2cccc(F)c2)c1=O)NC1CCCCC1 | 4 | 50* | 15 | 0 | 6
COc1cc(/C=N/NC(=O)c2cc3ccccc3cc2O)ccc1OCCN1CCCCC1 | 51 | 89* | -3 | -47 | 20
O=C1CCSc2c1ccc1ccccc21 | 11 | x | x | x | 2
CCOC(=O)c1ccc2c(c1)C1C=CCC1C(C(=O)O)N2 (centres undefined) | x | 62* | 0 | 15 | x
O=C(CSc1nnc2sc3ccccc3n12)N1CCN(c2ccccc2)CC1 | 10 | 20 | -30 | 1 | -4
CCOC(=O)c1csc(NC(=O)CSc2nnnn2-c2ccc(OC)cc2)n1 | -18 | 14 | 2 | -3 | -4
CCc1nnc(NS(=O)(=O)c2ccc(NC(=O)COc3ccc(Cl)c(C)c3)cc2)s1 | -21 | 10 | 7 | 11 | 3
O=[N+]([O-])c1cc(S(=O)(=O)NCCN2CCOCC2)ccc1Sc1nnnn1-c1ccccc1 | 1 | 24 | 5 | -7 | 9
Cc1ccc2c(c1C)NC(C(=O)O)C1CC=CC21 (centres undefined) | -9 | 43 | 9 | x | 38*
CN(C)c1ccc(C(=S)N2CCCCCC2)cc1 | 23 | 17 | 0 | -12 | 7
CN1C=C/C(=C\c2cc[n+](C)c3ccccc23)c2ccccc21 | 40 | 55* | 60* | 1 | 3
O=C(NCCc1ccc(Cl)cc1Cl)c1cccnc1 | -12 | x | x | x | 1
CC1CCN(CCCn2c(=S)[nH]c3c(sc4ccccc43)c2=O)CC1 | 25 | 58* | -1 | -10 | -6
CCCCNC(=S)NCc1ccc2[nH]c3c(c2c1)CCCC3 | 22 | 8 | -5 | 9 | -1
